According to paper PMC2556891 (ACS chemical biology, 2008):
Positions count from the first letter of the chain named.

Columns and labels:
ClC-ec1 = ClC-ec1 (Escherichia coli, UniProt P37019); assay: Chloride flux assay with ClC-ec1 reconstituted in vesicles; format: biochemical
ClC-0 [1] = molecular target: T1, ClC-0 (Torpedo marmorata, UniProt P21564); assay: ClC-0 currents, inside-out patches from Xenopus oocytes; format: cell-based; conditions: intracellular application, various concentrations
T1 sequence (P21564 1-805): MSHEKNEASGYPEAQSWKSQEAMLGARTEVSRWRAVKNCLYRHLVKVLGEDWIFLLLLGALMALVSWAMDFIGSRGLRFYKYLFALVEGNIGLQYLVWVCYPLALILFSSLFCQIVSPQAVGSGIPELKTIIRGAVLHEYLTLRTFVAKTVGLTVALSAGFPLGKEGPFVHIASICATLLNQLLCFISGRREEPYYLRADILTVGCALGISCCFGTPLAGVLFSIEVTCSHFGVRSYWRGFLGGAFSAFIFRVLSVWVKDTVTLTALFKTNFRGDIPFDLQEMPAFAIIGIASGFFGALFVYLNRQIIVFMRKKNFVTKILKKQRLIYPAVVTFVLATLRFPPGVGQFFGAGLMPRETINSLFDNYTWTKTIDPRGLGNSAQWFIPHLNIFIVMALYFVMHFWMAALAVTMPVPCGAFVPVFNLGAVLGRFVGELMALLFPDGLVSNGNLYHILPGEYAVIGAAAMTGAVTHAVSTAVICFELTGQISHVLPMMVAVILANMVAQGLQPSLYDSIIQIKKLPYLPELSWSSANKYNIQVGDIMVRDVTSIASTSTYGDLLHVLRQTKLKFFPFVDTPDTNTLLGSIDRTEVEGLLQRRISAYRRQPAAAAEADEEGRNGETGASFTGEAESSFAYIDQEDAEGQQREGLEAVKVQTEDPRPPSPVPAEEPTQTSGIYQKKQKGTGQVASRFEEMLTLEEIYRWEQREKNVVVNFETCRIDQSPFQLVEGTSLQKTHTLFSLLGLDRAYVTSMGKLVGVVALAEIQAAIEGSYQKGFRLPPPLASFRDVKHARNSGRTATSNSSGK
Outline: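 Defolliculated Xenopus oocytes injected with 27.5 nL ClC-0 RNA (~500 ng/μL) and kept at 16 °C for 2-7 days. Test compound delivered by microfluidic switching. Holding at 0 mV; every 5 s step to +50 mV (50 ms) then −100 mV (50 ms). Instantaneous −100 mV current taken over time as I/Io; initial inhibition rate fitted; 3-5 oocytes; mean ± SEM.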

[2] = Stability of DIDS in aqueous solution by reversed-phase HPLC; format: physicochemical
ClC-0 [3] = molecular target: T1, ClC-0; conditions: cited from earlier work
ClC-Ka = molecular target: T2, ClC-Ka (Homo sapiens, UniProt P51800); conditions: cited from earlier work
T2 sequence (P51800 1-687): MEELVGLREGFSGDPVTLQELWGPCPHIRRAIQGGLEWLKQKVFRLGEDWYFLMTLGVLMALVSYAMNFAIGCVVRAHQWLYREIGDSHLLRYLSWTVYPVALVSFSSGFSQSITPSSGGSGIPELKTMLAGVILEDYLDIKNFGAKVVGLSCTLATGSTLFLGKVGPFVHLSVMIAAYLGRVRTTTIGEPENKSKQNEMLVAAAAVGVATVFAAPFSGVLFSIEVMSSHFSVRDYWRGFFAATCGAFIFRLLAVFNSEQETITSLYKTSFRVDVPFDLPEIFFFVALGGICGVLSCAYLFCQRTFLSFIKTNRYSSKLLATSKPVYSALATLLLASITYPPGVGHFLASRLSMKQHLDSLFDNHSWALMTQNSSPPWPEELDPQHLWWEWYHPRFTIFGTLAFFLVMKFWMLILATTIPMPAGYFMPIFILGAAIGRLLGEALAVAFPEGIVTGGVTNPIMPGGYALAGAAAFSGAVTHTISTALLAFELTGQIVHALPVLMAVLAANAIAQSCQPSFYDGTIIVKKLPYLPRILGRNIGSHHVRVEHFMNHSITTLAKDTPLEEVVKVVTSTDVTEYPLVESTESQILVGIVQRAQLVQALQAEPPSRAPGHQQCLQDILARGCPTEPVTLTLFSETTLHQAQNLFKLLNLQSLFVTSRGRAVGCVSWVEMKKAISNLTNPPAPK
T2 sequence (Q8WZ55 1-320 Y98A partner): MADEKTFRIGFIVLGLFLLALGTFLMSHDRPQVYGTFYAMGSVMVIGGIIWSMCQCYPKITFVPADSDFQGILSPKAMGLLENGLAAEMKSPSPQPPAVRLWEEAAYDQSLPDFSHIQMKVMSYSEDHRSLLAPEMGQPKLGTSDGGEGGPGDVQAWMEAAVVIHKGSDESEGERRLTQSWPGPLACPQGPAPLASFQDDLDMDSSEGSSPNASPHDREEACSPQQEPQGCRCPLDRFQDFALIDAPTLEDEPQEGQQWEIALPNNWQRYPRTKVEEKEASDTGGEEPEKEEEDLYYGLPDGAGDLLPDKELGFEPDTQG

ClC-Ka N68D = molecular target: T3, ClC-Ka N68D (Homo sapiens, UniProt P51800, N68D); conditions: cited from earlier work
T3 sequence (P51800 1-687 N68D): T2 sequence (P51800 1-687) with N68D
T3 sequence (Q8WZ55 1-320 Y98A partner): T2 sequence (Q8WZ55 1-320 Y98A partner)

[4] = Hill fit of ClC-ec1 chloride flux inhibition

ClC-ec1, sequence (P37019 whole entry): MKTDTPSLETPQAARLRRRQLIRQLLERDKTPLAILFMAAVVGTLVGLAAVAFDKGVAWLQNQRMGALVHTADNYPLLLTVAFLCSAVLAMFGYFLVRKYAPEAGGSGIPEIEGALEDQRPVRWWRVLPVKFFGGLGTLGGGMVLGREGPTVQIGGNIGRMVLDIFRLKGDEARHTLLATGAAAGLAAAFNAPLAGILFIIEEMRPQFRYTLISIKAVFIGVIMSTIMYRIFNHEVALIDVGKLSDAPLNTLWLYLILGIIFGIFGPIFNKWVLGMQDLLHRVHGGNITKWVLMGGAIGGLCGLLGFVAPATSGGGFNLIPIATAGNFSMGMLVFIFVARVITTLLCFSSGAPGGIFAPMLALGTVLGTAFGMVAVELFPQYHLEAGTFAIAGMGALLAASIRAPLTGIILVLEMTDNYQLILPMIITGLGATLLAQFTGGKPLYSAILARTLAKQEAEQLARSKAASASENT

| SMILES | effect on ClC-ec1 activity (ClC-ec1; at concentrations as high as 2 mM) | effect on ClC-0 (ClC-0 [1]) | (A/Ao)max (ClC-ec1; [4]) | Hill coefficient n (ClC-ec1; [4]) | stability in aqueous solution (reversed-phase HPLC) ([2]; after 3 h in aqueous solution) | stability in solution (HPLC) ([2]; after 48 h) | stability in solution (HPLC) ([2]; within 24 h in solution) | reversibility of ClC-0 inhibition (ClC-0 [3]) | reversibility of ClC-Ka inhibition from the extracellular side (ClC-Ka) | decrease of apparent affinity by N68D mutation in ClC-Ka (ClC-Ka N68D) [fold] |
| --- | --- | --- | --- | --- | --- | --- | --- | --- | --- | --- |
| Nc1ccc(C=Cc2ccc(N)cc2S(=O)(=O)O)c(S(=O)(=O)O)c1 [DADS, 4,4′-diaminostilbene-2,2′-disulfonic acid] | does not affect | no effect |  |  |  |  |  |  |  |  |
| O=S(=O)(O)c1cc(N=C=S)ccc1C=Cc1ccc(N=C=S)cc1S(=O)(=O)O [DIDS, 4,4′-diisothiocyanatostilbene-2,2′-disulfonic acid] |  |  | 1.08 | 2 | single peak | no DIDS was apparent | partially decomposed | irreversible | slowly reversible | 10 |
